According to ChEMBL document CHEMBL1136923, “Highly potent, orally available anti-inflammatory broad-spectrum chemokine inhibitors” (J Med Chem, 2009):

Legend:
Mus musculus [1] = assay: Antiinflammatory activity in mouse assessed as inhibition of LPS-induced TNFalpha upregulation at 300 pg, sc measured 2 hrs after LPS challenge; format: functional
Outline: (§1)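 Sublethal murine endotoxemia with LPS given intraperitoneally. Compound was given subcutaneously in vehicle of 0.6% DMSO and 1% carboxymethylcellulose (final concentrations) in sterile water. Serum TNF-α was measured 2 h after LPS injection. Values are expressed as % relative to control.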

Mus musculus [2] = assay: Antiinflammatory activity in mouse assessed as inhibition of LPS-induced TNFalpha upregulation at 0.03 ug, sc measured 2 hrs after LPS challenge; format: functional
Outline: (§2)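 Murine sublethal endotoxemia: LPS given intraperitoneally, with serum TNF-α measured 2 h after the LPS injection as the end point. Compound was given subcutaneously or orally. Vehicle was 0.6% DMSO and 1% carboxymethylcellulose (final concentrations) in sterile water. Effect is reported as % relative to control.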

Mus musculus [3] = assay: Antiinflammatory activity in mouse assessed as inhibition of LPS-induced TNFalpha upregulation at 0.015 mg, sc measured 2 hrs after LPS challenge; format: functional; outline: as §1
Mus musculus [4] = assay: Antiinflammatory activity in mouse assessed as inhibition of LPS-induced TNFalpha upregulation at 0.003 mg, sc measured 2 hrs after LPS challenge; format: functional; outline: as §2
Mus musculus [5] = assay: Antiinflammatory activity in mouse assessed as inhibition of LPS-induced TNFalpha upregulation at 0.06 mg, sc measured 2 hrs after LPS challenge; format: functional; outline: as §1
Mus musculus [6] = assay: Antiinflammatory activity in sc dosed mouse assessed as inhibition of LPS-induced TNFalpha upregulation measured 2 hrs after LPS challenge relative to control; format: functional
Outline: (§3)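 Murine sublethal LPS endotoxemia screen. LPS is injected intraperitoneally and serum TNF-α is measured 2 h later as the end point. Compound is given subcutaneously or orally in a vehicle of 0.6% DMSO plus 1% carboxymethylcellulose (final concentrations) in sterile water. Values are % relative to control.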

Mus musculus [7] = assay: Antiinflammatory activity in sc dosed mouse assessed as inhibition of LPS-induced TNFalpha upregulation measured 2 hrs after LPS challenge; format: functional
Mus musculus [8] = assay: Antiinflammatory activity in mouse assessed as inhibition of LPS-induced TNFalpha upregulation at 0.003 ug, sc measured 2 hrs after LPS challenge; format: functional; outline: as §2
Mus musculus [9] = assay: Antiinflammatory activity in mouse assessed as inhibition of LPS-induced TNFalpha upregulation at 0.03 mg, sc measured 2 hrs after LPS challenge; format: functional; outline: as §1
Mus musculus [10] = assay: Antiinflammatory activity in mouse assessed as inhibition of LPS-induced TNFalpha upregulation at 0.3 ug, sc measured 2 hrs after LPS challenge; format: functional; outline: as §2
Mus musculus [11] = assay: Antiinflammatory activity in mouse assessed as inhibition of LPS-induced TNFalpha upregulation at 0.12 mg, sc measured 2 hrs after LPS challenge; format: functional; outline: as §1
[12] = Fractional bioavailability in Sprague-Dawley rat at 3 mg/kg, po administered as single dose; format: ADME, organism-based; conditions: in vivo
Outline: (§4)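 Male Sprague-Dawley rats, three per compound, receive a single oral dose by gavage in 1% carboxymethylcellulose in 0.9% saline, with food and water ad libitum. Plasma is sampled from 5 to 480 min and drug is quantified by positive-mode LC/MS/MS after acetonitrile/formic acid extraction. The lower limit of quantitation is about 2 ng/mL. Exposure is AUC(0→t) by the linear/log trapezoidal rule, and F is oral fractional bioavailability.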

[13] = biological target: C-C chemokine receptor type 2 (Homo sapiens) (UniProt P41597); assay: Antagonist activity at CCR2 in human THP1 cells assessed as inhibition of CCL2-induced chemotaxis at 1 nM after 2 hrs by microtiter format trans-well migration assay; format: functional, cell-based; conditions: THP-1
Sequence of C-C chemokine receptor type 2 (Homo sapiens) (P41597 whole entry, looked up): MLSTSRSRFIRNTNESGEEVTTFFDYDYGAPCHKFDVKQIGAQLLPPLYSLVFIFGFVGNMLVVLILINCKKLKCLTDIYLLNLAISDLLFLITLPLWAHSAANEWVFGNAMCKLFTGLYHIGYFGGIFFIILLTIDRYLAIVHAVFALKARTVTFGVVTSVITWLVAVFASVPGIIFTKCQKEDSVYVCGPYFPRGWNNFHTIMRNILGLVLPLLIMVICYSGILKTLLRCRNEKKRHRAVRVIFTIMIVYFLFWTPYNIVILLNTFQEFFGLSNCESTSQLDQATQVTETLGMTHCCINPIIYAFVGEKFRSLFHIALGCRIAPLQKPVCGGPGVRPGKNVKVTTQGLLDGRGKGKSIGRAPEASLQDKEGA
Outline: (§5)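 Microtiter trans-well migration assay in Gey's balanced salt solution with 1 mg/mL endotoxin-free BSA, no fetal calf serum. Migration ran 2 h at 37 °C. Compounds dissolved in DMSO and added to both top and bottom compartments, final DMSO 1%.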

Mus musculus [14] = assay: Antiinflammatory activity in mouse assessed as inhibition of LPS-induced TNFalpha upregulation at 0.0055 ug, sc measured 2 hrs after LPS challenge; format: functional; outline: as §2
Mus musculus [15] = assay: Antiinflammatory activity in mouse assessed as inhibition of LPS-induced TNFalpha upregulation at 0.00013 mg, sc measured 2 hrs after LPS challenge; format: functional
Outline: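 Murine sublethal endotoxemia: LPS given intraperitoneally, serum TNF-α measured 2 h after LPS injection. Compound vehicle 0.6% DMSO plus 1% carboxymethylcellulose (final concentrations) in sterile water.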

[16] = Clearance in Sprague-Dawley rat at 1 mg/kg, iv administered as single dose; format: ADME, organism-based; parameters: dose 1 mg/kg, route intravenous; conditions: in vivo
Outline: (§6)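 Male Sprague-Dawley rats, three per compound, receive a single intravenous dose in 5% DMSO in 0.9% saline. Food and water are given ad libitum. Plasma is taken at 5, 15, 30, 60, 120, 180, 240 and 480 min. Drug is measured by LC/MS/MS after extraction with 0.1% formic acid in acetonitrile. The curve is back-extrapolated to time zero assuming an initial volume of 0.26 L/kg.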

Mus musculus [17] = assay: Antiinflammatory activity in mouse assessed as inhibition of LPS-induced TNFalpha upregulation at 0.61 ug, po measured 2 hrs after LPS challenge; format: functional; outline: as §2
Mus musculus [18] = assay: Antiinflammatory activity in mouse assessed as inhibition of LPS-induced TNFalpha upregulation at 0.013 mg, sc measured 2 hrs after LPS challenge; format: functional; outline: as §2
[19] = biological target: C-C chemokine receptor type 2 (Homo sapiens) (UniProt P41597); assay: Antagonist activity at CCR2 in human THP1 cells assessed as inhibition of CCL2-induced chemotaxis at 0.01 nM after 2 hrs by microtiter format trans-well migration assay; format: functional, cell-based; conditions: THP-1; outline: as §5
Mus musculus [20] = assay: Antiinflammatory activity in mouse assessed as inhibition of LPS-induced TNFalpha upregulation at 0.0023 ug, po measured 2 hrs after LPS challenge; format: functional; outline: as §2
[21] = Half life in Sprague-Dawley rat at 1 mg/kg, iv administered as single dose; format: ADME, organism-based; parameters: dose 1 mg/kg, route intravenous; conditions: in vivo; outline: as §6
Mus musculus [22] = assay: Antiinflammatory activity in mouse assessed as inhibition of LPS-induced TNFalpha upregulation at 0.013 ug, sc measured 2 hrs after LPS challenge; format: functional; outline: as §2
Mus musculus [23] = assay: Antiinflammatory activity in po dosed mouse assessed as inhibition of LPS-induced TNFalpha upregulation measured 2 hrs after LPS challenge relative to control; format: functional; outline: as §3
Mus musculus [24] = assay: Antiinflammatory activity in mouse assessed as inhibition of LPS-induced TNFalpha upregulation at 450 pg, po measured 2 hrs after LPS challenge; format: functional; outline: as §2
[25] = biological target: C-C chemokine receptor type 2 (Homo sapiens) (UniProt P41597); assay: Antagonist activity at CCR2 in human THP1 cells assessed as inhibition of CCL2-induced chemotaxis at 1000 nM after 2 hrs by microtiter format trans-well migration assay; format: functional, cell-based; conditions: THP-1; outline: as §5
Mus musculus [26] = assay: Antiinflammatory activity in mouse assessed as inhibition of LPS-induced TNFalpha upregulation at 0.016 mg, po measured 2 hrs after LPS challenge; format: functional; outline: as §2
Mus musculus [27] = assay: Antiinflammatory activity in po dosed mouse assessed as inhibition of LPS-induced TNFalpha upregulation measured 2 hrs after LPS challenge; format: functional
[28] = biological target: C-C chemokine receptor type 2 (Homo sapiens) (UniProt P41597); assay: Antagonist activity at CCR2 in human THP1 cells assessed as inhibition of CCL2-induced chemotaxis after 2 hrs by microtiter format trans-well migration assay; format: functional, cell-based; conditions: THP-1; outline: as §5
Mus musculus [29] = assay: Antiinflammatory activity in mouse assessed as inhibition of LPS-induced TNFalpha upregulation at 0.0013 mg, sc measured 2 hrs after LPS challenge; format: functional; outline: as §2
Mus musculus [30] = assay: Antiinflammatory activity in mouse assessed as inhibition of LPS-induced TNFalpha upregulation at […], sc measured 2 hrs after LPS challenge; format: functional; outline: as §2
[31] = Volume of distribution at steady state in Sprague-Dawley rat at 1 mg/kg, iv administered as single dose; format: ADME, organism-based; parameters: dose 1 mg/kg, route intravenous; conditions: in vivo, read-out: Vdss; outline: as §6
[32] = Cmax in Sprague-Dawley rat at 3 mg/kg, po administered as single dose; format: ADME, organism-based; parameters: dose 3 mg/kg, route oral; conditions: in vivo; outline: as §4
[33] = biological target: C-C chemokine receptor type 2 (Homo sapiens) (UniProt P41597); assay: Antagonist activity at CCR2 in human THP1 cells assessed as inhibition of CCL2-induced chemotaxis at 100 nM after 2 hrs by microtiter format trans-well migration assay; format: functional, cell-based; conditions: THP-1; outline: as §5
[34] = Half life in Sprague-Dawley rat at 3 mg/kg, po administered as single dose; format: ADME, organism-based; parameters: dose 3 mg/kg, route oral; conditions: in vivo; outline: as §4
[35] = AUC (0 to t) in Sprague-Dawley rat at 3 mg/kg, po administered as single dose; format: ADME, organism-based; parameters: dose 3 mg/kg, route oral; conditions: plasma
Outline: (§7)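 Male Sprague-Dawley rats, three per compound per route, single dose. IV vehicle 5% DMSO in 0.9% saline; oral gavage vehicle 1% carboxymethylcellulose in 0.9% saline; fed ad libitum. Plasma taken 5–480 min post-dose, extracted with 0.1% formic acid in acetonitrile, quantified by LC/MS/MS (positive mode). AUC(0–t) by linear/log trapezoidal rule; IV curve back-extrapolated assuming initial volume 0.26 L/kg.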

[36] = AUC (0 to t) in Sprague-Dawley rat at 1 mg/kg, iv administered as single dose; format: ADME, organism-based, Plasma; parameters: dose 1 mg/kg, route intravenous; conditions: Sprague-Dawley, plasma; outline: as §7
Mus musculus [37] = assay: Antiinflammatory activity in mouse assessed as inhibition of LPS-induced TNFalpha upregulation at 0.057 ug, po measured 2 hrs after LPS challenge; format: functional; outline: as §2
[38] = biological target: C-C chemokine receptor type 2 (Homo sapiens) (UniProt P41597); assay: Antagonist activity at CCR2 in human THP1 cells assessed as inhibition of CCL2-induced chemotaxis at 10 nM after 2 hrs by microtiter format trans-well migration assay; format: functional, cell-based; conditions: THP-1; outline: as §5
Mus musculus [39] = assay: Antiinflammatory activity in mouse assessed as inhibition of LPS-induced TNFalpha upregulation at 0.016 ug, po measured 2 hrs after LPS challenge; format: functional; outline: as §2
[40] = biological target: C-C chemokine receptor type 2 (Homo sapiens) (UniProt P41597); assay: Antagonist activity at CCR2 in human THP1 cells assessed as inhibition of CCL2-induced chemotaxis at 0.1 nM after 2 hrs by microtiter format trans-well migration assay; format: functional, cell-based; conditions: THP-1; outline: as §5

## C[C@@H]1C[C@H]2[C@@H]3CCC4=CC(=O)C=C[C@]4(C)[C@@]3(F)[C@@H](O)C[C@]2(C)[C@@]1(O)C(=O)CO [DEXAMETHASONE]
Mus musculus [1]
  inhibition (INH): 24%
Mus musculus [2]
  inhibition (INH): 33%
Mus musculus [3]
  inhibition (INH): 84%
Mus musculus [4]
  inhibition (INH): 75%
Mus musculus [5]
  inhibition (INH): 87%
Mus musculus [6]
  inhibition (INH): 90%
Mus musculus [7]
  ED50: 3 µg/kg
Mus musculus [8]
  inhibition (INH): 31%
Mus musculus [9]
  inhibition (INH): 90%
Mus musculus [10]
  inhibition (INH): 69%
Mus musculus [11]
  inhibition (INH): 88%

## CC(C)(C)C(=O)N[C@H]1CCCCNC1=O
[12]
  bioavailability: 71%
[13]
  inhibition: 101%
Mus musculus [14]
  inhibition (INH): 73%
Mus musculus [15]
  inhibition (INH): 81%
[16]
  clearance: 0.408 L/h/kg
Mus musculus [17]
  inhibition (INH): 80%
Mus musculus [18]
  inhibition (INH): 91%
[19]
  inhibition: 33%
Mus musculus [20]
  inhibition (INH): 41%
[21]
  half-life: 2.02 h
Mus musculus [22]
  inhibition (INH): 80%
Mus musculus [23]
  inhibition (INH): 80%
Mus musculus [24]
  inhibition (INH): 43%
[25]
  inhibition: 102%
Mus musculus [26]
  inhibition (INH): 83%
Mus musculus [27]
  ED50: 0.1 µg/kg
Mus musculus [6]
  inhibition (INH): 90%
[28]
  ED50: 0.04 nM
Mus musculus [29]
  inhibition (INH): 94%
Mus musculus [7]
  ED50: 0.1 µg/kg
Mus musculus [30]
  inhibition (INH): 44%
[31]
  Vd: 0.7 L/kg
[32]
  Cmax: 0.989 µg/mL
[33]
  inhibition: 101%
[34]
  half-life: 2.8 h
[35]
  AUC(0-t): 8.22 µg·h/mL
[36]
  AUC(0-t): 3.86 µg·h/mL
Mus musculus [37]
  inhibition (INH): 76%
[38]
  inhibition: 102%
Mus musculus [39]
  inhibition (INH): 70%
[40]
  inhibition: 80%
